Experimental data reported in paper PMC12166256 (Clinical Pharmacology and Therapeutics, 2025).
Marks after values point to notes of the source that are not given here.

Assay: MAD study: plasma and urine pharmacokinetics
Type: in vivo, human
Settings: for CLR (renal clearance), mean ± SD / CLR, geometric mean: MAD steady state
In short: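 Healthy males got oral doses for 14 days: 100 mg once daily fasted, or 100, 200 or 300 mg twice daily fed. Plasma was drawn pre-dose and […] on Day 1, pre-dose and at 3 h on Days 4, 7 and 12, and up to 120 h after the final Day 14 morning dose. Urine was collected over 24 h at steady state. LC–MS/MS, LLOQ 2 ng/mL; non-compartmental analysis.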

[1] = MAD Day 14, 100 mg BID fed, n = 6

## CN1C(=O)c2cccc(OC(F)F)c2[C@H]2C[C@@H]1c1nc3ccc(-c4cnc(C5(N)CCC5)nc4)cc3n12 [Balinatunfib]
MAD Day 14, 100 mg BID fed
  FLrel (relative fluctuation), geometric mean: (46.1) [20] %
  R ac (accumulation ratio), mean ± SD: 5.46 ± 0.951
  R ac Cmax (accumulation ratio based on C max), mean ± SD: 4.77 ± 0.730
  R ac, geometric mean: (5.38) [17]
  V z/F, geometric mean: (2,250) [51] L
  t max, median (min, max): 3.00 (1.00, 4.00) h
[1]
  t 1/2z, geometric mean: (23.6) [13] h
  t 1/2z, mean ± SD: 23.8 ± 3.18 ^g h
MAD Day 14, 100 mg QD fasted
  AUC0-tau, geometric mean: (1,680) [27] ng·h/mL
  AUC0-tau, mean ± SD: 1,750 ± 471 ng·h/mL
  C av, geometric mean: (70.0) [27] ng/mL
  C av, mean ± SD: 72.9 ± 19.6 ng/mL
  C max, geometric mean: (153) [31] ng/mL
  C max, mean ± SD: 161 ± 49.2 ng/mL
  C trough, geometric mean: (35.2) [31] ng/mL
  C trough, mean ± SD: 37.2 ± 11.5 ng/mL
  CLss/F, geometric mean: (59.5) [37] L/h
  CLss/F, mean ± SD: 62.5 ± 23.4 L/h
  FLrel (relative fluctuation), geometric mean: (168) [20] %
  R ac (accumulation ratio), mean ± SD: 2.52 ± 0.431
  R ac Cmax (accumulation ratio based on C max), mean ± SD: 1.87 ± 0.400
  R ac, geometric mean: (2.50) [17]
  V z/F, geometric mean: (2,530) [38] L
  V z/F, mean ± SD: 2,700 ± 1,020 L
  t 1/2z, geometric mean: (29.5) [28] h
  t 1/2z, mean ± SD: 30.3 ± 8.43 h
  t max, median (min, max): 3.00 (2.00, 4.00) h
MAD Day 14, 200 mg BID fed
  AUC0-tau, geometric mean: (4,990) [37] ng·h/mL
  AUC0-tau, mean ± SD: 5,370 ± 2,010 ng·h/mL
  C av, geometric mean: (416) [37] ng/mL
  C av, mean ± SD: 448 ± 167 ng/mL
  C max, geometric mean: (511) [35] ng/mL
  C max, mean ± SD: 547 ± 193 ng/mL
  C trough, geometric mean: (349) [43] ng/mL
  C trough, mean ± SD: 383 ± 163 ng/mL
  CLss/F, geometric mean: (40.1) [47] L/h
  CLss/F, mean ± SD: 43.7 ± 20.6 L/h
  FLrel (relative fluctuation), geometric mean: (44.7) [27] %
  R ac (accumulation ratio), mean ± SD: 4.65 ± 0.654
  R ac Cmax (accumulation ratio based on C max), mean ± SD: 3.91 ± 0.612
  R ac, geometric mean: (4.60) [14]
  V z/F, geometric mean: (1,380) [62] L
  V z/F, mean ± SD: 1,590 ± 983 L
  t 1/2z, geometric mean: (23.9) [14] h
  t 1/2z, mean ± SD: 24.1 ± 3.28 h
  t max, median (min, max): 3.00 (2.00, 8.00) h
MAD Day 14, 300 mg BID fed
  AUC0-tau, geometric mean: (9,290) [27] ng·h/mL
  AUC0-tau, mean ± SD: 9,670 ± 2,650 ng·h/mL
  C av, geometric mean: (774) [27] ng/mL
  C av, mean ± SD: 806 ± 221 ng/mL
  C max, geometric mean: (947) [27] ng/mL
  C max, mean ± SD: 982 ± 261 ng/mL
  C trough, geometric mean: (639) [32] ng/mL
  C trough, mean ± SD: 676 ± 215 ng/mL
  CLss/F, geometric mean: (32.3) [37] L/h
  CLss/F, mean ± SD: 33.9 ± 12.7 L/h
  FLrel (relative fluctuation), geometric mean: (46.1) [29] %
  R ac (accumulation ratio), mean ± SD: 4.40 ± 1.22
  R ac Cmax (accumulation ratio based on C max), mean ± SD: 3.62 ± 0.861
  R ac, geometric mean: (4.25) [28]
  V z/F, geometric mean: (991) [29] L
  V z/F, mean ± SD: 1,030 ± 299 L
  t 1/2z, geometric mean: (21.3) [23] h
  t 1/2z, mean ± SD: 21.7 ± 4.92 h
  t max, median (min, max): 3.00 (2.00, 6.00) h
100 mg BID fed
  CLR (renal clearance), mean ± SD: 5.16 ± 2.10 L/h
  CLR, geometric mean: (4.83) [41] L/h
100 mg QD fasted
  CLR (renal clearance), mean ± SD: 5.53 ± 1.67 L/h
  CLR, geometric mean: (5.30) [30] L/h
200 mg BID fed
  CLR (renal clearance), mean ± SD: 4.62 ± 0.862 L/h
  CLR, geometric mean: (4.55) [19] L/h
300 mg BID fed
  CLR (renal clearance), mean ± SD: 4.92 ± 0.929 L/h
  CLR, geometric mean: (4.85) [19] L/h
After QD dosing
  accumulation: 2.52 fold
Healthy participants
  apparent volume of distribution: > 1,000 L
